From ChEMBL document CHEMBL1142957, “Total structure and inhibition of tumor cell proliferation of laxaphycins” (J Med Chem, 2007)

Key:
[1] = test system: CCRF-CEM; experiment: Cytotoxicity against drug-sensitive CCRF-CEM cells after 72 hrs; format: cell-based; settings: Homo sapiens
Outline: (§1)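 Leukemic lymphoblasts (parent CCRF-CEM, Pgp-overexpressing CEM/VLB100, topo II-altered CEM/VM-1) grown in RPMI 1640 with 10% FCS and antibiotics, 37 °C, 5% CO2. Serial dilutions in medium added to 2 × 10⁵ cells/mL for 3 days, medium not renewed. Survivors counted on a Coulter counter. Triplicate, averaged.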

[2] = Cytotoxicity against vinblastine-resistant CEM/VLB100 cells after 72 hrs; format: cell-based; settings: Homo sapiens, CEM/VLB100, 72 h; outline: as §1
[3] = Cytotoxicity against teniposide-resistant CEM/VM1 cells after 72 hrs; format: cell-based; settings: Homo sapiens, CEM-VM1, 72 h; outline: as §1
[4] = test system: CCRF-CEM; experiment: Ratio of IC50 for vinblastine-resistant CEM/VLB100 cells over IC50 for drug-sensitive CCRF-CEM cells; format: functional, Homo sapiens
[5] = test system: CCRF-CEM; experiment: Ratio of IC50 for teniposide-resistant CEM/VM1 cells over IC50 for drug-sensitive CCRF-CEM cells; format: functional, Homo sapiens

Question: With `CCCCCCC[C@@H]1CC(=O)N[C@@H](C(C)C)C(=O)N[C@@H]([C@@H](O)C(C)C)C(=O)N[C@@H](C)C(=O)N[C@H]([C@@H](O)C(C)C)C(=O)N[C@@H](CCC(N)=O)C(=O)N(C)[C@@H]([C@@H](C)CC)C(=O)N[C@H]([C@@H](O)C(N)=O)C(=O)N[C@@H]([C@@H](C)O)C(=O)N2C[C@H](O)C[C@H]2C(=O)N[C@H](CC(C)C)C(=O)N[C@@H]([C@@H](C)O)C(=O)N1` [LAXAPHYCIN B3] as the compound, how does the IC50 [1] read?
Answer: Its IC50 is 1500 nM.

Question: What about the IC50 [2] of the same compound?
Answer: The IC50 was 1350 nM.

Question: And the IC50 [3]?
Answer: The IC50 was 1450 nM.

Question: What about the “Ratio IC50” value [4] of the same compound?
Answer: The value was 0.9.

Question: And the “Ratio IC50” value [5]?
Answer: The value was 1.
